Screening data (PubChem)
Sampled rows, rich in hits. Any-hit rate of the full collection: about 2.1%.
MEKK2mut PB1 HTS = MEK5 binding signal on mutant MEKK2 PB1, primary screen, biochemical, multiplex bead flow cytometry, Alexa488-MEK5 | Alexa488-MEK5 binding to MEKK2 mutant | percent response, % at 10 µM | 290,000 tested, 0.35% active; in the data active = percent response above about 24%, passing the limit was not always enough
GSK3beta inhib = human GSK3beta kinase inhibitors, primary screen, biochemical, cell-free homogeneous, HTS; activity score (negative = inhibition), % at 10 µM; AID 2097, 2009; GST-GSK3beta kinase, ADP-Glo luminescence, 60 min; stronger effect = lower value; Glycogen synthase kinase-3 beta (Homo sapiens), P49841; 300,000 tested, 0.038% active;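 active = more than half of replicate wells score below -50%, meaning over 50% inhibition versus plate controls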
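Assay system: GST-fused GSK3beta enzyme, cell-free / Medium: Tris pH 7.5 buffer with MgCl2, DTT, BSA, heparin / Also added: peptide substrate plus 25 µM ATP (final) / Compound: 10 µM single point / Timing: kinase reaction with compound 60 min at room temperature / Detection: ADP-Glo luminescence / Benchmarks: DMSO neutral wells and GW8510 at 20 µM as positive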
GSK3A inh = blockers of GSK3A enzyme activity – biochemical, luminescence, cell-free homogeneous, HTS, primary screen; Glycogen synthase kinase-3 alpha (Homo sapiens), P49840; GSK-3 alpha kinase, ADP-Glo luminescence, 60 min; inhibition, % at 10 µM; 320,000 tested, 0.1% active;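 active = more than half of replicates show inhibition above 20%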;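 note: GST-tagged GSK-3 alpha with peptide substrate and 25 µM ATP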
MEKK2 WT-MEK5 = modulators of MEK5 binding to wildtype MEKK2, primary screen, biochemical, multiplex bead flow cytometry, Alexa488-MEK5 | Mitogen-activated protein kinase kinase kinase 2 (Homo sapiens), Q9Y2U5 | Alexa488-MEK5 binding to MEKK2 WT; actives lie on both sides | binding response (% of control), % at 10 µM | 290,000 tested, 1.1% active | AID 1531, 2009; in the data active = binding response below about 67% or above about 130%
MEKK3 PB1 HTS = modulators of MEKK3-MEK5 PB1 binding, primary screen, biochemical, wildtype MEKK3, multiplex bead flow cytometry, Alexa488-MEK5; Mitogen-activated protein kinase kinase kinase 3 (Homo sapiens), Q99759; bead-based flow cytometry, Alexa488-MEK5 binding to MEKK3; actives lie on both sides; 0 = blocked by unlabeled MEK5, 100 = vehicle; binding response (% of control), % at 10 µM; 290,000 tested, 1.4% active;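 active = binding response more than 3 SD above or below the average of its plate-row segment, actives on both sides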;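 note: Alexa488 bead fluorescence after subtracting the streptavidin-only scavenger bead signal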
Target sequence (Q99759 whole entry, looked up): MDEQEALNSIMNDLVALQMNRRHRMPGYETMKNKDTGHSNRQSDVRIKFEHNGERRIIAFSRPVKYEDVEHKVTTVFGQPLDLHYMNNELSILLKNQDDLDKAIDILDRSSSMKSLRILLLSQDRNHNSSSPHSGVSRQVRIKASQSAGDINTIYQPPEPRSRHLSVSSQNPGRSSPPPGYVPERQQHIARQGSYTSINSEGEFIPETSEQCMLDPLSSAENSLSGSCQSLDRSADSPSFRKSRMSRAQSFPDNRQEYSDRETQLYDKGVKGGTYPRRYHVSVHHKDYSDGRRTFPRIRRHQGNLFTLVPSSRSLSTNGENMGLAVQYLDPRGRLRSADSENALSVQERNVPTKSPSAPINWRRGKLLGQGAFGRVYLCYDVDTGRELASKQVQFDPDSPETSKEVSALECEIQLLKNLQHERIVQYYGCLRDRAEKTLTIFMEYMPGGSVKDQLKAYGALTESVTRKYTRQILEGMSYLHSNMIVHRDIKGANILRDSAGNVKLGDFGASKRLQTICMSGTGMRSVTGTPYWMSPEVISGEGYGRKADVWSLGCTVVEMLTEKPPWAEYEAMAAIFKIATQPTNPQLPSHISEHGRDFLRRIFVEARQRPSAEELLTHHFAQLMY
STK33 inh = inhibitors of purified STK33 kinase, primary screen, biochemical, ADP-Glo luminescence, homogeneous, cell-free. Serine/threonine-protein kinase 33 (Homo sapiens), Q9BYT3. MBP phosphorylation. inhibition, % at 10 µM. 320,000 tested, 0.073% active. AID 2661, 2010;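 active = inhibition at or above 25%, using the most active replicate where run in duplicate; inactive = inhibition below 25%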
MEKK2wt confirm = modulators of MEK5 binding to wildtype MEKK2, confirmation, biochemical, single concentration, multiplex bead flow cytometry | 5,900 tested, 2.4% active | shares compounds with MEKK3 PB1 HTS | Alexa488-MEK5 binding to MEKK2 WT; actives lie on both sides | AID 1892, 2009 | binding response (% of control), % at 10 µM; in the data active = binding response below about 16% or above about 210%; inactive = in between
MEKK2mut confirm = mutant MEKK2 PB1-MEK5 binding signal retest – biochemical, single concentration, multiplex bead flow cytometry, confirmation. AID 1893, 2009. 5,900 tested, 2% active. Alexa488-MEK5 binding to MEKK2 mutant. percent response, % at 10 µM. shares compounds with MEKK3 PB1 HTS; in the data active = percent response mostly above about 71%, no sharp cut-off; inactive = mostly below about 38%;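 note: higher means compound restores mutant binding toward wildtype level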
MEKK3-MEK5 inh = MEKK3 wild-type PB1 binding to MEK5, inhibitors, confirmation, biochemical, bead multiplex flow cytometry, single concentration, wildtype. shares compounds with MEKK3 PB1 HTS. Alexa488-MEK5 binding to MEKK3; stronger effect = lower value. binding response (% of control), % at 10 µM. AID 1894, 2009. 5,900 tested, 1.8% active;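 active = binding response below 72% of control, or above a set upper limit, though filed actives all read lower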
Large screens that a line does not name were inactive (follow-up assays come after a bar, where shown); ! = repeats disagree; [ ] = another dose, or the depositor's remark.

Cc1c(C(=O)NCCc2ccccc2)oc2ccc(S(=O)(=O)N3CCOCC3)cc12	MEKK3 PB1 HTS 125 | MEKK2wt confirm inactive | MEKK2mut confirm inactive | MEKK3-MEK5 inh inactive
Cc1ccc(C2N=C(N)Nc3nc(=O)c4ccccc4n32)cc1 (stereo not given)	none
Cc1nn(-c2ccccc2)c(N)c1C(c1ccc(C(C)C)cc1)c1c(C)nn(-c2ccccc2)c1N	MEKK3 PB1 HTS 146 (no result: GSK3A inh, STK33 inh) | MEKK2wt confirm inactive | MEKK2mut confirm inactive | MEKK3-MEK5 inh inactive
Cn1c(=O)c(/C=C/c2ccccc2)nc2ccccc21	none
Cn1nc(-c2ccc(Cl)cc2)c2cc(C(=O)NCCN3CCOCC3)sc21	MEKK2 WT-MEK5 136.0 | MEKK2wt confirm inactive | MEKK2mut confirm inactive | MEKK3-MEK5 inh inactive
COc1ccccc1-n1c(-c2ccccc2)c[nH]c1=S	MEKK3 PB1 HTS 49[inhibitor] (no result: GSK3A inh, STK33 inh) | MEKK2wt confirm inactive | MEKK2mut confirm inactive | MEKK3-MEK5 inh inactive
OCCN(CC(O)Cn1ccc2ccccc21)CC(O)Cn1ccc2ccccc21 (stereo not given)	none (no result: MEKK2mut PB1 HTS, MEKK2 WT-MEK5, MEKK3 PB1 HTS)
COc1ccccc1NS(=O)(=O)c1ccc2[nH]c(=S)oc2c1	none (no result: MEKK2mut PB1 HTS, GSK3beta inhib, MEKK2 WT-MEK5, MEKK3 PB1 HTS)
CCOc1ccc(Nc2c3ccccc3nc3ccccc23)cc1	MEKK2 WT-MEK5 149 | MEKK2wt confirm inactive | MEKK2mut confirm inactive | MEKK3-MEK5 inh inactive
Cc1onc(-c2c(F)cccc2Cl)c1C(=O)OCC(=O)NC(N)=O	none
Oc1ccccc1Nc1nc(NCc2ccccc2)c2ccccc2n1	MEKK2mut PB1 HTS 67, MEKK2 WT-MEK5 216 | MEKK2wt confirm inactive | MEKK2mut confirm inactive | MEKK3-MEK5 inh inactive
NCCCC[C@H](NC(=O)C1CCNCC1)c1nnc(CN)o1	none
CCCCc1nc2sc3c(SCC(=O)NCc4ccco4)ncnc3c2c2c1CCC2	none
N#CCCN(C(=O)COC(=O)C1CCN(S(=O)(=O)c2cccs2)CC1)c1ccccc1	none
O=C(CN1CCCc2ccccc21)N/N=C/c1ccccc1O	MEKK3 PB1 HTS 128 | MEKK2wt confirm inactive | MEKK2mut confirm inactive | MEKK3-MEK5 inh inactive
CS(=O)(=O)N1N=C(c2cccs2)CC1c1ccccc1O (stereo not given)	MEKK2 WT-MEK5 0.0[inhibitor] | MEKK2wt confirm inactive | MEKK2mut confirm inactive | MEKK3-MEK5 inh inactive
O=C(Nc1ccc(Nc2ccncc2)cc1)c1ccc([N+](=O)[O-])cc1	none
Cc1ccc(Nc2nc(NCCCN3CCOCC3)nc(N)c2[N+](=O)[O-])cc1C	MEKK2 WT-MEK5 148.0 (no result: GSK3A inh, STK33 inh) | MEKK2wt confirm inactive | MEKK2mut confirm inactive | MEKK3-MEK5 inh inactive
COc1ccc(C2C3=C(CCCC3=O)Nc3n[nH]c(C)c32)cc1OC (stereo not given)	none
Cc1cc(OCC(=O)NC(C)(C)C)ccc1Cl	MEKK3 PB1 HTS 128.0 | MEKK2wt confirm inactive | MEKK2mut confirm inactive | MEKK3-MEK5 inh inactive
Cc1ccc2cc(/C=C3\N=C(c4ccccc4)OC3=O)c(N3CCOCC3)nc2c1	MEKK2 WT-MEK5 28.0[inhibitor], MEKK3 PB1 HTS 75.0[inhibitor] | MEKK2wt confirm inactive | MEKK2mut confirm inactive | MEKK3-MEK5 inh inactive
CCN(c1ccc(NC(=O)COC(=O)/C=C/c2cccs2)cc1)C(C)C	none
